This is a sample that favours compounds with a hit; in the whole collection about 2.2% have one here.
E-selectin induc: induces E-selectin expression in human endothelial cells; activation, % at 7.58 µM; HUVEC E-selectin immunofluorescence imaging; normalized: neutral wells 0, TNF-alpha wells 100; 260,000 compounds, 0.37% hits;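 active means mean E-selectin-positive cell signal at least 10% of the positive control, reached in at least 60% of replicates, without over 20% cell loss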
Target sequence (P16581 whole entry, looked up): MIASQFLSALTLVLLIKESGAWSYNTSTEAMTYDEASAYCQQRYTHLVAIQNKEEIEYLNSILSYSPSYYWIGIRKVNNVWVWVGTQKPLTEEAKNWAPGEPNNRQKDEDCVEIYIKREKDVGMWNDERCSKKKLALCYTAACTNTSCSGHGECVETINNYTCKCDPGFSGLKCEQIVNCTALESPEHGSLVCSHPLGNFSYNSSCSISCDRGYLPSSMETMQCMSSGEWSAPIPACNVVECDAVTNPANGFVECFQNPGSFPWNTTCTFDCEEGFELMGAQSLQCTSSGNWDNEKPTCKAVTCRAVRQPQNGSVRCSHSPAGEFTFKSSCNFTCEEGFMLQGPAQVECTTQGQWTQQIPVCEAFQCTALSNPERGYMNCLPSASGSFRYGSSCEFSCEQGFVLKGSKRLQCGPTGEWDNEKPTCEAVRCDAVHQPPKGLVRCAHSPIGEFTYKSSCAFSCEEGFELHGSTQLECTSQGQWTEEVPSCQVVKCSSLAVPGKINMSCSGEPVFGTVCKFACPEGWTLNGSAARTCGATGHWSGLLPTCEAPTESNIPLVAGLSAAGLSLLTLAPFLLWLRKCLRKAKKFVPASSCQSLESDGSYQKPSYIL
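System: HUVEC, human umbilical vein endothelial cells; quantity: 3,000 cells/well; buffer or medium: EGM-2 medium, gelatin-coated wells; dosing: single-point compound dose; detection: immunofluorescence imaging; evaluation: % PE-positive cells; benchmarks: TNF-alpha, DMSO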
Statin myotox sup: suppressors of simvastatin-induced myotoxicity in C2C12 myotubes; rescue of ATP level, % at 7.49 µM; ATP luminescence, 48 h; scaled: DMSO 0, geranylgeraniol control 100; 330,000 compounds, 0.78% hits;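 active means mean ATP rescue above about 67%, or every replicate alone reaching that limit, limit read from the data, passing the limit was not always enough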;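 further: myotubes were challenged with 10 µM simvastatin during compound exposure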
DENV2 CPE: DENV2-induced cell death inhibition | 350,000 compounds, 1.7% hits | CPE inhibition, % at 9.99 µM | DENV2-infected cells, cytopathic effect rescue, plate reader | AID 651640; in the data active means CPE inhibition above about 20%, passing the limit was not always enough; tested in BHK-21 cells;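 further: 0% = median of neutral control wells and 100% = median of positive control wells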
An asterisk follows results filed as active; ? = inconclusive; nt = no result shown.

SMILES	E-selectin induc	Statin myotox sup	DENV2 CPE
O=C(C[C@H]1C[C@H]2c3cc(NS(=O)(=O)c4ccc(F)cc4)ccc3O[C@H]2[C@H](CO)O1)N1CCc2ccccc2C1	0	6	4
CCC(C)N(C(=O)CSc1nnc(-c2cccs2)n1C1CC1)C1CCS(=O)(=O)C1 (centres undefined)	1	3	3
C[C@H]1CN([C@@H](C)CO)C(=O)c2cc(NC(=O)CCCN(C)C)ccc2O[C@H]1CN(C)Cc1ccc(C(F)(F)F)cc1	42*	-2	4
COCC(=O)N1C[C@@H]2[C@H](c3ccccc31)[C@H](CO)N2C(=O)Nc1ccccc1Cl	0	9	27*
NC(=O)c1cc(-c2ccccc2)nc(N2CCOCC2)n1	nt	86*	nt
CSCCC(NC(=O)COc1ccccc1)C(=O)OCCOc1ccc(C)cc1 (centres undefined)	0	-19	27*
CC(C)NC(=O)Nc1cccc2c1O[C@@H](CN(C)Cc1ccc(C(F)(F)F)cc1)[C@@H](C)CN([C@@H](C)CO)C2=O	-6	4	?
COc1ccc(S(=O)(=O)Nc2ccc3c(c2)C(=O)N([C@@H](C)CO)C[C@H](C)[C@@H](CN(C)Cc2ccc(Cl)c(Cl)c2)O3)cc1	80*	nt	?
Cc1cccc(-c2ccc([C@@H]3[C@H]4CN(S(=O)(=O)c5cccc(F)c5)CC(=O)N4[C@H]3CO)cc2)c1	0	nt	5
CCCC#Cc1ccc([C@@H]2[C@H](C#N)N(C(=O)CN3CCOCC3)[C@H]2CO)cc1	0	-25	0
CN(C)CC(=O)Nc1ccc2c(c1)[C@@H]1C[C@@H](CC(=O)NCC3CC3)O[C@@H](CO)[C@@H]1O2	1	8	-9
O=C(Nc1ccc(F)cc1)N1CCCCN2[C@@H](CO)[C@H](c3ccc(C4=CCCCC4)cc3)[C@@H]2C1	0	nt	3
O=C(O)c1ccc2c(c1)C(=O)N(CCC1=CCCCC1)C2=O	nt	-9	nt
COc1ccc(COC(=O)C2=C(C)NC(=O)NC2c2ccccc2F)cc1 (centres undefined)	-2	10	39*
CO[C@H]1CN(C)C(=O)c2cc(NC(=O)c3ccccc3F)ccc2OC[C@H](C)N(C)C[C@H]1C	0	-4	-10
O=C(N[C@@H]1C=C[C@@H](CC(=O)N2CCCCC2)O[C@H]1CO)c1cccc(F)c1	1	2	6
CN(C)C(=O)[C@@H]1[C@@H](CO)[C@@H]2Cn3c(ccc(-c4cccc(F)c4)c3=O)[C@@H]2N1C(=O)c1ccccn1	0	-22	nt
Cc1ccc(S(=O)(=O)Nc2ccc3c(c2)CC(=O)N([C@@H](C)CO)C[C@H](C)[C@@H](CN(C)Cc2ccc(Cl)c(Cl)c2)O3)cc1	0	72*	-8
C[C@H](CO)N1C[C@H](C)[C@H](CN(C)S(C)(=O)=O)Oc2ccc(NC(=O)Nc3ccccc3)cc2C1=O	-1	-3	-1
OCC[C@H]1C[C@H](O)[C@@H](O)[C@@]2(Cc3ccccc3CCO2)O1	0	-15	?
Cc1noc(C)c1NC(=O)N[C@@H]1CC[C@H](CC(=O)NCc2ccc(Cl)c(Cl)c2)O[C@H]1CO	0	-2	?
CC(=O)N(C)C[C@H]1Oc2cc(C#CC(C)(C)O)ccc2S(=O)(=O)N([C@H](C)CO)C[C@@H]1C	0	-4	1
CCCNC(=O)[C@H]1[C@H](CO)[C@H]2Cn3c(ccc(/C=C/c4ccccc4)c3=O)[C@@H]1N2C(C)=O	0	9	11
COc1ccc(C#Cc2ccc([C@@H]3[C@@H](CO)N4CCCCN(S(=O)(=O)c5cn(C)cn5)C[C@H]34)cc2)cc1	0	-3	43*
Cc1ccc(Cc2c(-c3ccc(Cl)cc3)nc3ccc(Cl)cn23)cc1	0	20	-2
SMILES	E-selectin induc	Statin myotox sup	DENV2 CPE
COc1ccc(NC(=O)N(C)C[C@@H]2OCCCC[C@@H](C)Oc3ccc(NS(=O)(=O)c4ccc(C)cc4)cc3C(=O)N([C@@H](C)CO)C[C@H]2C)cc1	nt	nt	4
CS(=O)(=O)Nc1ccc2c(c1)[C@@H]1C[C@H](CC(=O)NC3CCCC3)O[C@H](CO)[C@@H]1O2	-1	-5	1
COCCNC(=O)C[C@H]1C[C@H]2c3cc(NC(=O)Nc4ccc(C(F)(F)F)cc4)ccc3O[C@H]2[C@@H](CO)O1	0	-4	8
Cc1ccc(C(C(=O)NC2CCCC2)N(C(=O)Cc2cccs2)c2ccc3c(c2)OCCO3)cc1 (centres undefined)	nt	106*	-3
COc1cccc(S(=O)(=O)N2CC3(CN(C(=O)Nc4ccc(F)cc4)[C@H](CO)c4[nH]c5cc(OC)ccc5c43)C2)c1	0	nt	128*
CN(C)C(=O)C[C@@H]1C=C[C@H](NS(=O)(=O)c2ccccc2)[C@@H](CO)O1	1	2	-4
O=C(NC1CCCC(C(F)(F)F)C1)c1ccc([N+](=O)[O-])o1 (centres undefined)	0	15	-2
Cc1noc(C)c1NC(=O)Nc1ccc2c(c1)CC(=O)N([C@H](C)CO)C[C@@H](C)[C@H](CN(C)C(=O)Nc1ccc(F)cc1)O2	39*	-10	7

Assay outcomes (PubChem)
